Data: ChEMBL document CHEMBL5724801, “EUbOPEN Chemogenomics Library - Multiplex” (2024)
Several values for one entry are separate records, joined by “and”; a condition that tells them apart may be missing. Equal entries are not always repeated.

Tested on: U2OS
Experiment: Multiplex assay against U2OS
Type: toxicity, cell-based
Conditions: human
In short: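 Per cents of healthy-nucleus cells form the tubulin, mitochondrial-mass and membrane-permeability phenotype values. Live cells were stained at seeding with Hoechst33342, BioTracker Green Microtubule Cytoskeleton Dye, MitoTracker Red and Annexin V Alexa Fluor 680. After compound addition they were imaged on a CQ1 microscope at 37°C and 5% CO2, and CellPathfinder machine-learning gating split them into Hoechst high-intensity objects or normal cells, normal cells into healthy, pyknosed or fragmented nuclei, and pyknosed cells into mitotic or apoptotic.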

[1] = 12 h, 1 µM, compound concentration 1 uM
[2] = 12 h, 10 µM, compound concentration 10 uM
[3] = 24 h, 1 µM, compound concentration 1 uM
[4] = 24 h, 10 µM, compound concentration 10 uM
[5] = 48 h, 1 µM, compound concentration 1 uM
[6] = 48 h, 10 µM, compound concentration 10 uM

## O=C(Nc1cc(-c2ccccc2)nn1-c1ccccc1F)c1ccc([N+](=O)[O-])cc1
[1]
  Population Apoptotic (%): 86% and 91%
  Population Fragmented Nuclei (%): 25% and 14%
  Population Healthy Nuclei (%): 66% and 78%
  Population Hoechst High Intensity Objects (%): 4% and 1%
  Population Membrane Permeable-Phenotype (%): 10% and 9%
  Population Mitochondria Different-Phenotype (%): 4%
  Population Mitotic Cells (%): 13% and 8%
  Population Normal (%): 95% and 98%
  Population Pyknosed Nuclei (%): 8% and 6%
  Population Tubulin-Different-Phenotype (%): 4% and 9%
  Total Cell Count: 293 and 182
[2]
  Population Apoptotic (%): 66% and 94%
  Population Fragmented Nuclei (%): 30% and 12%
  Population Healthy Nuclei (%): 60% and 73%
  Population Hoechst High Intensity Objects (%): 3% and 0%
  Population Membrane Permeable-Phenotype (%): 11%
  Population Mitochondria Different-Phenotype (%): 5% and 8%
  Population Normal (%): 96% and 100%
  Population Pyknosed Nuclei (%): 9% and 13%
  Population Tubulin-Different-Phenotype (%): 7% and 6%
  Total Cell Count: 293 and 134
[3]
  Population Apoptotic (%): 91% and 100%
  Population Fragmented Nuclei (%): 24% and 15%
  Population Healthy Nuclei (%): 68% and 76%
  Population Hoechst High Intensity Objects (%): 3% and 1%
  Population Membrane Permeable-Phenotype (%): 6% and 9%
  Population Mitochondria Different-Phenotype (%): 4% and 5%
  Population Mitotic Cells (%): 8% and 0%
  Population Normal (%): 96% and 98%
  Population Pyknosed Nuclei (%): 7% and 8%
  Population Tubulin-Different-Phenotype (%): 5% and 6%
  Total Cell Count: 342 and 226
[4]
  Population Apoptotic (%): 91% and 100%
  Population Fragmented Nuclei (%): 25% and 14%
  Population Healthy Nuclei (%): 64% and 76%
  Population Hoechst High Intensity Objects (%): 1% and 0%
  Population Membrane Permeable-Phenotype (%): 7% and 11%
  Population Mitochondria Different-Phenotype (%): 3% and 8%
  Population Mitotic Cells (%): 8% and 0%
  Population Normal (%): 98% and 99%
  Population Pyknosed Nuclei (%): 9%
  Population Tubulin-Different-Phenotype (%): 5% and 8%
  Total Cell Count: 353 and 164
[5]
  Population Apoptotic (%): 89% and 90%
  Population Fragmented Nuclei (%): 17% and 12%
  Population Healthy Nuclei (%): 73% and 79%
  Population Hoechst High Intensity Objects (%): 2% and 1%
  Population Membrane Permeable-Phenotype (%): 9% and 6%
  Population Mitochondria Different-Phenotype (%): 5% and 4%
  Population Mitotic Cells (%): 10%
  Population Normal (%): 97% and 98%
  Population Pyknosed Nuclei (%): 8%
  Population Tubulin-Different-Phenotype (%): 5%
  Total Cell Count: 475 and 371
[6]
  Population Apoptotic (%): 81% and 89%
  Population Fragmented Nuclei (%): 20% and 10%
  Population Healthy Nuclei (%): 67% and 76%
  Population Hoechst High Intensity Objects (%): 2%
  Population Membrane Permeable-Phenotype (%): 8% and 11%
  Population Mitochondria Different-Phenotype (%): 4% and 8%
  Population Mitotic Cells (%): 18% and 10%
  Population Normal (%): 97%
  Population Pyknosed Nuclei (%): 12% and 13%
  Population Tubulin-Different-Phenotype (%): 6% and 8%
  Total Cell Count: 445 and 226

## NCCc1cn(S(=O)(=O)c2c(Cl)nc3sccn23)c2ccccc12.O=C(O)C(=O)O
[1]
  Population Apoptotic (%): 66% and 81%
  Population Fragmented Nuclei (%): 30% and 17%
  Population Healthy Nuclei (%): 58% and 72%
  Population Hoechst High Intensity Objects (%): 1%
  Population Membrane Permeable-Phenotype (%): 9% and 4%
  Population Mitochondria Different-Phenotype (%): 6% and 8%
  Population Mitotic Cells (%): 33% and 18%
  Population Normal (%): 98%
  Population Pyknosed Nuclei (%): 10% and 9%
  Population Tubulin-Different-Phenotype (%): 6%
  Total Cell Count: 280 and 116
[2]
  Population Apoptotic (%): 71% and 82%
  Population Fragmented Nuclei (%): 26% and 20%
  Population Healthy Nuclei (%): 42% and 53%
  Population Hoechst High Intensity Objects (%): 5% and 4%
  Population Membrane Permeable-Phenotype (%): 42% and 30%
  Population Mitochondria Different-Phenotype (%): 60% and 71%
  Population Mitotic Cells (%): 28% and 17%
  Population Normal (%): 94% and 95%
  Population Pyknosed Nuclei (%): 30% and 26%
  Population Tubulin-Different-Phenotype (%): 59% and 50%
  Total Cell Count: 221 and 115
[3]
  Population Apoptotic (%): 69% and 78%
  Population Fragmented Nuclei (%): 25% and 20%
  Population Healthy Nuclei (%): 66% and 70%
  Population Hoechst High Intensity Objects (%): 1%
  Population Membrane Permeable-Phenotype (%): 6% and 9%
  Population Mitochondria Different-Phenotype (%): 5% and 7%
  Population Mitotic Cells (%): 30% and 21%
  Population Normal (%): 98%
  Population Pyknosed Nuclei (%): 8% and 9%
  Population Tubulin-Different-Phenotype (%): 3% and 7%
  Total Cell Count: 326 and 151
[4]
  Population Apoptotic (%): 83% and 86%
  Population Fragmented Nuclei (%): 29% and 20%
  Population Healthy Nuclei (%): 38% and 46%
  Population Hoechst High Intensity Objects (%): 6% and 3%
  Population Membrane Permeable-Phenotype (%): 26%
  Population Mitochondria Different-Phenotype (%): 63% and 67%
  Population Mitotic Cells (%): 16% and 13%
  Population Normal (%): 93% and 96%
  Population Pyknosed Nuclei (%): 31% and 33%
  Population Tubulin-Different-Phenotype (%): 26% and 38%
  Total Cell Count: 240 and 116
[5]
  Population Apoptotic (%): 81% and 85%
  Population Fragmented Nuclei (%): 21%
  Population Healthy Nuclei (%): 70% and 66%
  Population Hoechst High Intensity Objects (%): 1% and 6%
  Population Membrane Permeable-Phenotype (%): 5% and 10%
  Population Mitochondria Different-Phenotype (%): 4% and 7%
  Population Mitotic Cells (%): 18% and 14%
  Population Normal (%): 98% and 93%
  Population Pyknosed Nuclei (%): 8% and 12%
  Population Tubulin-Different-Phenotype (%): 2% and 7%
  Total Cell Count: 454 and 182
[6]
  Population Apoptotic (%): 92%
  Population Fragmented Nuclei (%): 37% and 29%
  Population Healthy Nuclei (%): 27% and 34%
  Population Hoechst High Intensity Objects (%): 7%
  Population Membrane Permeable-Phenotype (%): 25% and 42%
  Population Mitochondria Different-Phenotype (%): 56% and 65%
  Population Mitotic Cells (%): 7%
  Population Normal (%): 92%
  Population Pyknosed Nuclei (%): 35%
  Population Tubulin-Different-Phenotype (%): 25% and 42%
  Total Cell Count: 241 and 127

## COc1cc2nc(N3CCN(C(=O)COc4c(OC)cccc4C(C)C)CC3)nc(N)c2cc1OC.Cl.Cl
[1]
  Population Apoptotic (%): 67% and 33%
  Population Fragmented Nuclei (%): 21% and 10%
  Population Healthy Nuclei (%): 66% and 84%
  Population Hoechst High Intensity Objects (%): 3% and 2%
  Population Membrane Permeable-Phenotype (%): 10%
  Population Mitochondria Different-Phenotype (%): 5% and 6%
  Population Mitotic Cells (%): 32% and 66%
  Population Normal (%): 96% and 97%
  Population Pyknosed Nuclei (%): 11% and 4%
  Population Tubulin-Different-Phenotype (%): 6%
  Total Cell Count: 256 and 136
[2]
  Population Apoptotic (%): 55% and 66%
  Population Fragmented Nuclei (%): 30% and 19%
  Population Healthy Nuclei (%): 43% and 48%
  Population Hoechst High Intensity Objects (%): 3% and 0%
  Population Membrane Permeable-Phenotype (%): 60% and 54%
  Population Mitochondria Different-Phenotype (%): 55% and 65%
  Population Mitotic Cells (%): 44% and 33%
  Population Normal (%): 96% and 99%
  Population Pyknosed Nuclei (%): 25% and 32%
  Population Tubulin-Different-Phenotype (%): 75% and 68%
  Total Cell Count: 233 and 151
[3]
  Population Apoptotic (%): 84% and 80%
  Population Fragmented Nuclei (%): 21% and 15%
  Population Healthy Nuclei (%): 67% and 77%
  Population Hoechst High Intensity Objects (%): 3% and 0%
  Population Membrane Permeable-Phenotype (%): 6% and 10%
  Population Mitochondria Different-Phenotype (%): 8% and 7%
  Population Mitotic Cells (%): 15% and 20%
  Population Normal (%): 96% and 99%
  Population Pyknosed Nuclei (%): 11% and 6%
  Population Tubulin-Different-Phenotype (%): 4% and 5%
  Total Cell Count: 297 and 154
[4]
  Population Apoptotic (%): 76% and 87%
  Population Fragmented Nuclei (%): 30% and 20%
  Population Healthy Nuclei (%): 36% and 40%
  Population Hoechst High Intensity Objects (%): 9% and 12%
  Population Membrane Permeable-Phenotype (%): 40% and 49%
  Population Mitochondria Different-Phenotype (%): 49% and 50%
  Population Mitotic Cells (%): 24% and 12%
  Population Normal (%): 90% and 87%
  Population Pyknosed Nuclei (%): 33% and 39%
  Population Tubulin-Different-Phenotype (%): 50% and 60%
  Total Cell Count: 246 and 185
[5]
  Population Apoptotic (%): 83% and 75%
  Population Fragmented Nuclei (%): 20% and 16%
  Population Healthy Nuclei (%): 70% and 72%
  Population Hoechst High Intensity Objects (%): 2% and 3%
  Population Membrane Permeable-Phenotype (%): 6% and 7%
  Population Mitochondria Different-Phenotype (%): 6%
  Population Mitotic Cells (%): 16% and 25%
  Population Normal (%): 97% and 96%
  Population Pyknosed Nuclei (%): 8% and 11%
  Population Tubulin-Different-Phenotype (%): 4% and 6%
  Total Cell Count: 441 and 225
[6]
  Population Apoptotic (%): 88% and 93%
  Population Fragmented Nuclei (%): 40% and 24%
  Population Healthy Nuclei (%): 21% and 23%
  Population Hoechst High Intensity Objects (%): 31% and 32%
  Population Membrane Permeable-Phenotype (%): 13% and 27%
  Population Mitochondria Different-Phenotype (%): 30% and 10%
  Population Mitotic Cells (%): 11% and 6%
  Population Normal (%): 68% and 67%
  Population Pyknosed Nuclei (%): 38% and 51%
  Population Tubulin-Different-Phenotype (%): 13% and 24%
  Total Cell Count: 296 and 180
